Assay results from publication PMC12218390 (Scientific Reports, 2025).

Columns and labels:
[1] = test system: Dengue virus type-2 (DENV2) in BHK-21 cells; assay: Cytopathic effect; assay type: cell-based; conditions: DENV2-infected BHK-21 cells; concentrations within MNTD
In short: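 Maximal non-toxic dose in BHK-21 cells was first set by MTT. Cells were seeded at 1 × 10⁵/well and infected with DENV2 (MOI 0.02, DMEM with 2% FBS) for 1 h at 37 °C, 5% CO₂. At 1 h post-infection, compounds diluted in DMEM (2% FBS) within the non-toxic range were added, with castanospermine as the positive control. CPE was scored by phase-contrast microscopy, in triplicate.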

[2] = test system: BHK-21 cells; assay: MTT assay for Maximum Non-Toxic Dose; assay type: cell-based
[3] = test system: HaCaT cells; assay: MTT cytotoxicity assay; assay type: cell-based, human; conditions: 100 µg/mL
In short: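 HaCaT keratinocytes were grown in DMEM with 10% FBS and 1% antibiotic-antimycotic at 37 °C, 5% CO₂. Cells were seeded at 1 × 10⁴/well for 24 h, then exposed to 1 to 100 µg/mL for 48 h, with 5-FU as the positive control and untreated cells as baseline. MTT (5 mg/mL) was added for 4 h, then SDS/DMF lysis buffer for 2 h, and plates read at 570 nm as percentage proliferation. Lower concentrations were retested to derive IC50 ± SE.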

[4] = DPPH free radical scavenging assay; assay type: physicochemical; conditions: ascorbic acid as reference
In short: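 DPPH (4 mg/100 ml in methanol) was mixed with test compound or ascorbic acid at 1 to 500 µg/ml in methanol. The control was DPPH plus methanol, and methanol alone served as blank. Samples were incubated 20–30 min at 37 °C and the decrease in absorbance at 515 nm read. Percentage scavenging was calculated from control versus sample absorbance, in triplicate.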

## O=c1cc(Nc2ccccc2)c2ccccc2o1 [Compound T5, 4-phenylaminocoumarin]
[1]
  Inhibition / reduction in cytopathic effects: did not exhibit significant inhibition of cytopathic effects
[2]
  Maximal non-toxic dose (MNTD): 0.1 µg/mL
[3]
  Cell death: very low percentages of cell death

## O[C@H]1[C@H](O)[C@@H](O)CN2CC[C@H](O)[C@H]12 [castanospermine, reference compound]
[1]
  Inhibition / reduction in cytopathic effects: 68%

## Nc1cc(=O)oc2ccccc12 [Compound T1, 4-aminocoumarin]
[1]
  Inhibition / reduction in cytopathic effects: did not exhibit significant inhibition of cytopathic effects
[2]
  Maximal non-toxic dose (MNTD): 2.5 µg/mL
[3]
  Cell death: very low percentages of cell death

## Cc1ccc(S(=O)(=O)[O-])cc1.Nc1c([I+]c2ccccc2)c(=O)oc2ccccc12 [Compound T2, 4-amino-3-phenyliodoniocoumarin tosylate]
[4]
  DPPH radical scavenging IC50: ≥ 50 µg/mL
[1]
  Inhibition / reduction in cytopathic effects: up to 12%
[3]
  Cell death: more than 60%

## O=c1oc2ccccc2c(Nc2ccccc2)c1I [Compound T4, 3-iodo-4-phenylaminocoumarin]
[1]
  Inhibition / reduction in cytopathic effects: up to 12%
[2]
  Maximal non-toxic dose (MNTD): 1 µg/mL
[3]
  Cell death: more than 60%

## O=c1oc2ccccc2c(N(c2ccccc2)c2ccccc2)c1I [Compound T6, 4-diphenylamino-3-iodocoumarin]
[1]
  Inhibition / reduction in cytopathic effects: did not exhibit significant inhibition of cytopathic effects
[2]
  Maximal non-toxic dose (MNTD): 0.1 µg/mL
[3]
  Cell death: very low percentages of cell death
